For 19 compounds, inhibition results are on record in ChEMBL document CHEMBL1123761, “Inhibition of the mammalian beta-lactamase renal dipeptidase (dehydropeptidase-I) by (Z)-2-(acylamino)-3-substituted-propenoic acids” (J Med Chem, 1987).

Non-standard residues stand in square brackets, D forms with d. Residues, ends and D or L forms follow the SMILES beside them. *: point of attachment. Isovaleryl = CC(C)CC(=O)*; Dhb = C/C=C(\N)C(=O)O; Butyryl = CCCC(=O)*

This test has as its target T1, Dipeptidase 1 (Sus scrofa) (UniProt P22412).
T1 sequence (whole entry): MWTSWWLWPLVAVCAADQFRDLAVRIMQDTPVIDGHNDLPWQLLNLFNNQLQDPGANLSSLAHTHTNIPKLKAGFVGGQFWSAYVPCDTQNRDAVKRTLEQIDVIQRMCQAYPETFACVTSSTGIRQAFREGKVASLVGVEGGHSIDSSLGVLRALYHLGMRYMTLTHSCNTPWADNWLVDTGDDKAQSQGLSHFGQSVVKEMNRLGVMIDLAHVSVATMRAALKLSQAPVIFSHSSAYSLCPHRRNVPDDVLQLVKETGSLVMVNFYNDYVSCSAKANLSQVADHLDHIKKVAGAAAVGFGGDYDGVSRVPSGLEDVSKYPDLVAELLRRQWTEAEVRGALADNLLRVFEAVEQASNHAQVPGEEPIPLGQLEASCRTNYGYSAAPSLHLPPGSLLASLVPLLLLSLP
The experiment in a line: Inhibitory activity against beta-lactamase renal dipeptidase at a concentration of 100 uM. In outline: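 Inhibitor was incubated with solubilized renal dipeptidase (50–75% ammonium sulfate fraction, 5 µg) in 50 mM MOPS pH 7.1 for 5 min at 37 °C. Glycyldehydrophenylalanine was then added to 50 µM. Rate was followed as the absorbance decrease at 275 nm over 10 min and compared with the uninhibited rate.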

For the compound `CC(C)=C(NC(=O)C1CC1(C)C)C(=O)O` (centres undefined), the inhibition was 57%.

Take `O=C(CO)N/C(=C\c1ccccc1)C(=O)O`: the inhibition came out at 4%.

`C/C=C(\NC(=O)CN)C(=O)O` (H-Gly-[Dhb]-OH) showed an inhibition of 6%.

Consider `C/C=C(\NC(=O)CC12CC3CC(CC(C3)C1)C2)C(=O)O`, for which the inhibition was found to be 33%.

For the compound `C/C=C(\NC(=O)CCl)C(=O)O`, the inhibition was determined as 52%.

`C/C=C(\NC(C)=O)C(=O)O` displayed an inhibition of 12%.

`O=C(O)/C(=C/Cl)NC(=O)c1ccccc1` showed an inhibition of 36%.

`C/C=C(\NC(=O)CNC(=O)CC(C)C)C(=O)O` (Isovaleryl-Gly-[Dhb]-OH) displayed an inhibition of 5%.

`C/C=C(\NC(=O)/C=C/C=C/C)C(=O)O` returned an inhibition of 0%.

The compound `C/C=C(\NC(=O)C(CCC)CCC)C(=O)O` showed an inhibition of 13%.

`C/C=C(\NC(=O)CNC(=O)CCC)C(=O)O` (Butyryl-Gly-[Dhb]-OH) gave an inhibition of 5%.

For the compound `C/C=C(\NC(=O)C1C(C=C(C)C)C1(C)C)C(=O)O` (centres undefined), the inhibition was determined as 15%.

Compound `C=C(NC(=O)c1ccccc1)C(=O)O` had an inhibition of 9%.

Compound `C/C=C(\NC(=O)CCCCCCCCC)C(=O)O` came in with an inhibition of 58%.

As to `C/C=C(\NC(=O)c1ccc(OC)cc1)C(=O)O`, the inhibition was 0%.

The compound `C/C=C(\NC(=O)CCCCCC)C(=O)O` had an inhibition of 49%.

`C/C=C(\NC(=O)c1ccc2ccccc2c1)C(=O)O`: the inhibition amounted to 3%.

Compound `C/C=C(\NC(=O)C1(C)CC1)C(=O)O` came in with an inhibition of 16%.

`C/C=C(\NC(=O)CCCCC)C(=O)O` returned an inhibition of 54%.
